In article PMC5362268 (Cell, 2017):
In brackets after ≈: the same amount, converted by molar mass. Several values for one entry are separate records, joined by “and”; a condition that tells them apart may be missing. Equal entries are not always repeated.

Tests used:
KRAS^G12D-GppNHp = KRAS^G12D-GppNHp (Homo sapiens, UniProt P01116, G12D); assay: Microscale thermophoresis; assay type: binding; conditions: selectivity panel
Method in brief: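 To strip endogenous nucleotide, KRAS G12D (250 μM) in 25 mM HEPES, 100 mM NaCl, 20 mM EDTA and 1 mM GppNHp was shaken at 220 rpm, 30 °C, before MST.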

KRAS^G12D I36N = KRAS^G12D I36N (Homo sapiens, UniProt P01116, G12D/I36N); assay: MST, I36N point mutant; assay type: binding; conditions: compared with KRAS^G12D
KRAS^wt = KRAS^wt (Homo sapiens, UniProt P01116); assay: MST with RAS GTPases; assay type: binding; conditions: selectivity panel, GppNHp-loaded
HRAS^wt = HRAS^wt (Homo sapiens, UniProt P01112); assay: MST with RAS GTPases; assay type: binding; conditions: selectivity panel, GppNHp-loaded
NRAS^wt = NRAS^wt (Homo sapiens, UniProt P01111); assay: MST with RAS GTPases; assay type: binding; conditions: selectivity panel, GppNHp-loaded
RRAS2 = RRAS2 (Homo sapiens, UniProt P62070); assay: MST with RAS GTPases; assay type: binding; conditions: selectivity panel, GppNHp-loaded
[1] = system: Kras^lox/lox, Hras^−/−, Nras^−/− RERTn^ert/ert MEFs; assay: Viability assay in mouse embryo fibroblasts; assay type: cell-based; conditions: Fibroblast, 48 h, read-out: IC50 (lethality)
Method in brief: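 Cells trypsinised and seeded at 1,000/well in 384-well plates unless otherwise specified. After 16 h, 8- or 16-point dilution series (from 10 mM DMSO stocks) transferred at 1:5. At 48 h, Alamar blue added to 10% final; fluorescence read after 6 h (ex 535, em 590 nm). Triplicates; 37 °C, 5% CO2.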

[2] = system: HT-1080 cells (NRAS^Q61K); assay: Lethality with PI3K and BRAF overexpression; assay type: cell-based, human; conditions: 24 h, 6-well format
Method in brief: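 HT-1080 cells were retrovirally transduced using Phoenix-AMPHO supernatant, 0.45 µm filtered and added twice 4 h apart. After 48 h they were re-seeded under puromycin (2 μg/mL) for 6 d, and expression was checked by qPCR. Cells at 100,000/well in 6-well plates were treated 24 h, trypsinized, and viability read by Trypan blue exclusion (Vi-Cell).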

[3] = system: T-ALL cells with mutant NRAS (G13V and G13D); assay: Viability of primary T-ALL patient samples; assay type: cell-based; conditions: Homo sapiens, 72 h
Method in brief: (§1)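 Primary T-ALL lymphoblasts, 250,000 per well in 24-well plates, in triplicate. Treated with DMSO vehicle or test compound across 1 to 5 μM for 72 h. Viability by flow-based kit with counting beads, gating out GFP+ stromal cells and PI+ dead cells and particles.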

[4] = system: T-ALL cells with wild-type NRAS; assay: Viability of primary T-ALL patient samples; assay type: cell-based, human; conditions: 5 μM, 72 h, four patient samples
Method in brief: as §1

[5] = system: MDA-MB-231 cell line (KRAS^G13D); assay: Multicellular tumor spheroids; assay type: cell-based, human; conditions: low-adherence plates, 72 h
SW480 (KRAS^G12V) = assay: Multicellular tumor spheroids; assay type: cell-based, human; conditions: low-adherence plates, 72 h
[6] = system: pERK and pAKT in BRAF-CAAX-containing MEFs; assay: Western blots of mouse embryo fibroblasts; assay type: cell-based; conditions: compared with Kras MEFs
Method in brief: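 MEFs seeded at 0.25 million/well in DMEM with Glutamax, 10% heat-inactivated FBS and P/S. Serum-starved 24 h, then given test compound in serum-free medium; EGF 10 ng/ml for 15 min where indicated. Band intensities background-subtracted; pERK and pAKT expressed as (phospho/tubulin)/(total/tubulin) and normalised to DMSO.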

[7] = system: pERK and pAKT in HT-1080 cells (NRAS^Q61K); assay: Western blots of RAS signaling; assay type: cell-based, human
Method in brief: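 Cells seeded 16 h before use in DMEM with 10% or 2% FBS plus P/S. Compound added in serum-free DMEM or DMEM 2% FBS for the indicated times. Lysis in HEPES pH 7.4 buffer with phosphatase and protease inhibitors; SDS-PAGE, PVDF transfer, Li-COR blocking, primary antibodies (1:1000) overnight at 4 °C.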

[8] = Microsomal stability assay; assay type: in vitro ADME; conditions: human, over 120 minutes
Method in brief: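 Liver microsomes incubated in 100 mM phosphate buffer, pH 7.4, supplemented with an NADPH-regenerating system (solutions A and B).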

MDA-MB-231 xenograft = assay: Xenograft therapeutic study in mice; assay type: in vivo, mouse; conditions: 180 mg/kg orally, 10 doses, 15 days of treatment, nude mice
Method in brief: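 Eight-week-old female nude mice received 7 million MDA-MB-231 cells subcutaneously. After 3 d they were randomised at ~58 mm³ tumours. Dosing was oral, 180 mg/kg (12 mg/mL, 10% DMSO, pH 4) or vehicle, 10 doses over 14 d. Tumours measured by caliper every 2 d; volume = 0.523 × length × width².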

[9] = system: phosphorylated ERK in MDA-MB-231 xenograft; assay: Pharmacodynamic study using MDA-MB-231 cells; assay type: in vivo, mouse; conditions: 30 mg/kg IP once per day for 6 d, vs vehicle
Method in brief: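 Eight-week-old athymic nude mice received 8 million MDA-MB-231 cells subcutaneously. After 4 d they were grouped at ~128 mm³ tumours and dosed IP once daily for 6 d with 30 mg/kg in 5% DMSO HBSS pH 4, or with that vehicle. Tumours were then analysed for phosphorylated ERK.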

[10] = system: PDTALL22 patient T-ALL xenograft; assay: Patient-derived xenograft study; assay type: in vivo, mouse; conditions: 30 mg/kg IP
Method in brief: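 Retrovirally transduced luciferase-expressing T-ALL cells were expanded in primary recipients, harvested from spleen and injected into secondary recipients. These were randomised into two groups of 5 with equal luciferase load. Dosing: vehicle or 30 mg/kg IP in 5% DMSO in HBSS pH 4 on days 0, 1, 4, 5, 7, 8. Imaging on days 0, 4 and 8; sacrifice on day 8 for spleen weight and human CD45+ cells.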

KP^f/fC mice = assay: Toxicity in KP^f/fC mouse study; assay type: in vivo; conditions: 30 mg/kg IP once daily
[11] = KC mouse weights on study; assay type: in vivo; conditions: individual mice
[12] = Solubility of compound 3144; assay type: physicochemical

Sequence of HRAS^wt (P01112 whole entry): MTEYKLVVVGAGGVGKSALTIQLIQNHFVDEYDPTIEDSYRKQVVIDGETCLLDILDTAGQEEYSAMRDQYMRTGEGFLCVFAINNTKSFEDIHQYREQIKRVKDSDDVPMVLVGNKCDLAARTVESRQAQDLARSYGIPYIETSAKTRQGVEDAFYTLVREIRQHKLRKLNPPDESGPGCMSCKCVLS
Sequence of NRAS^wt (P01111 whole entry): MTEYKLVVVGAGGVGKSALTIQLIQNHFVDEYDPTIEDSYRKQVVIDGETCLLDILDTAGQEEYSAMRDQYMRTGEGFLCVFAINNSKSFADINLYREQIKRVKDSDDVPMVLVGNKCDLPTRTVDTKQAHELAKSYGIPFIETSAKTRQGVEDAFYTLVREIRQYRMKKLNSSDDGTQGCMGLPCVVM
Sequence of RRAS2 (P62070 whole entry): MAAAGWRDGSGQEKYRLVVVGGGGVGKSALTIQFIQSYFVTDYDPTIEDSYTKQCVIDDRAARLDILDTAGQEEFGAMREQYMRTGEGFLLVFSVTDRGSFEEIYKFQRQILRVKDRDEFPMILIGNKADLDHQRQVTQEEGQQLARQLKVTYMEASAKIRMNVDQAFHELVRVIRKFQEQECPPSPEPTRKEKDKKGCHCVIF

NC1(C(=O)NCCCn2cc(-c3ccc(OC(F)(F)F)cc3)c3cc(CN4CCN(Cc5c(Cl)cccc5Cl)CC4)ccc32)CCNCC1 [compound 3144, 4-amino-N-(3-(5-((4-(2,6-dichlorobenzyl)piperazin-1-yl)methyl)-3-(4-(trifluoromethoxy)phenyl)-1H-indol-1-yl)propyl)piperidine-4-carboxamide]
binding by MST (KRAS^G12D-GppNHp): detected binding
binding affinity to I36N mutant (KRAS^G12D I36N): reduced binding affinity
binding by MST (KRAS^wt): detected binding
binding by MST (HRAS^wt): detected binding
binding by MST (NRAS^wt): detected binding
binding by MST (RRAS2): weak binding
IC50 [1]: 3.8 µM
lethality upon overexpression of activated alleles of PI3K and/or BRAF [2]: reduced
viability at 5 µM [3]: 20 to 40%
effect on viability [4]: no observable effect on viability
spheroid size [5]: decreased in size in a dose-dependent manner
spheroid size (SW480 (KRAS^G12V)): decreased in size in a dose-dependent manner
pERK and pAKT abundance [6]: more resistant
pERK and pAKT abundance [7]: somewhat decreased
EGF-induced pAKT and pERK abundance ([7]; 10 ng/mL EGF 15 min): suppressed to a degree
stability in liver microsomes [8]: relatively stable
tumor growth (MDA-MB-231 xenograft): inhibition of tumor growth
tumor pERK levels [9]: somewhat decreased
percent of infiltrative human CD45+ cells in spleen ([10]; day 8): reduction
spleen cellularity (hematoxylin and eosin) ([10]; day 8): decreased cellularity
spleen size ([10]; day 8): decrease in size
tumor burden (luciferase imaging) ([10]; days 0, 1, 4, 5, 7, 8, imaged after 4 and 8 days): decrease in tumor burden
toxicity (KP^f/fC mice): Toxicity was observed
KC mouse weights ([11]; day 1 on study): 33 and 30.5 and 30.7 and 33.5 and 35.8
KC mouse weights ([11]; day 2 on study): 32.2 and 28.1 and 27.8 and 33.5 and 34.5
KC mouse weights ([11]; day 3 on study): 29.9 and 24.84 and 32 and 26.86
KC mouse weights ([11]; day 4 on study): 28.8 and 23.6 and 30.5
KC mouse weights ([11]; day 5 on study): 28.5 and 30.2
concentration without visible precipitation ([12]; aqueous buffers (e.g., phosphate buffered saline), room temperature, 1.5% DMSO): ≥ 250 µM
solubility ([12]; aqueous solutions, aqueous buffer, kinetic from dmso stock): 5 µM (≈ 3.59 µg/mL)
